For one compound, IC50 and Activity results are on record in ChEMBL document CHEMBL1152901, “The synthesis and biological evaluation of para-substituted phenolic N-alkyl carbamates as endocannabinoid hydrolyzing enzyme inhibitors” (Eur J Med Chem, 2009).

For orientation: IC50 means the point on the concentration scale where inhibition reaches its midpoint.

Calls of active or inactive are those of the source. No cut-off for these calls is given here.

Experiment [1] addresses T1, Fatty-acid amide hydrolase 1 (Rattus norvegicus, UniProt P97612).
T1 sequence (P97612 whole entry): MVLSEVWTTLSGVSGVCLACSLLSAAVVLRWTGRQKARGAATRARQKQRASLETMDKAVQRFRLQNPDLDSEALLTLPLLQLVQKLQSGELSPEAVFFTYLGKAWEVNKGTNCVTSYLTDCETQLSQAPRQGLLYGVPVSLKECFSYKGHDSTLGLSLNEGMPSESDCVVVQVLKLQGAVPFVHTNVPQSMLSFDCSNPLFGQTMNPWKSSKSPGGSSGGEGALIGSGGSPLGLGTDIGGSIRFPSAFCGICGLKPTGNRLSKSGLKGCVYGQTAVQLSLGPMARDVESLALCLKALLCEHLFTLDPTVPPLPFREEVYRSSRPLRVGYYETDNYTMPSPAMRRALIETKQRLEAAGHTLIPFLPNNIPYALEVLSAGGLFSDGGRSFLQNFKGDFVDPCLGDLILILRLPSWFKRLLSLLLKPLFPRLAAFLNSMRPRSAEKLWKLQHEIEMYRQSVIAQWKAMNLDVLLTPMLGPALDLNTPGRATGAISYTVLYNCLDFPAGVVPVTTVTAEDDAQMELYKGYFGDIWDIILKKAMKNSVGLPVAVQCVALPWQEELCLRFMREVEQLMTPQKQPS
The experiment in a line: Inhibition of FAAH-mediated hydrolysis of [3H]anandamide in rat RBL2H3 cells. The format is cell-based, RBL-2H3. The essentials: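 RBL2H3 cells are preincubated 10 min at 37 °C with compound with or without URB597. [ethanolamine-1-3H]AEA is then added at 100 nM and incubated a further 20 min at 37 °C, and hydrolysis is measured. Data are means, n = 5, analysed by repeated-measures one-way ANOVA with Dunnett's test.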

Experiment [2] concerns the target T2, Monoglyceride lipase (Rattus norvegicus, UniProt Q8R431).
T2 sequence (Q8R431 whole entry): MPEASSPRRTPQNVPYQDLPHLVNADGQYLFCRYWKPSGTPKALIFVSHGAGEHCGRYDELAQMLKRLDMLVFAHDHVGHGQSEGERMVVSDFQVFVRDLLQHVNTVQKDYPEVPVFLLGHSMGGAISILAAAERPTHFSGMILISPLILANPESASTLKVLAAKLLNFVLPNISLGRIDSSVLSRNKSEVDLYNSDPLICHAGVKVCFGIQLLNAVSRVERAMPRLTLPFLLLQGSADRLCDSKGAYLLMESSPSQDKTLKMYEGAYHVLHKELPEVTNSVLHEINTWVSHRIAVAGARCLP
As to the kind of experiment: Inhibition of MGL in Wistar rat cerebral membrane by HPLC. The format is cell membranes. The procedure, abridged: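 Incubation is 90 min at 25 °C with 5 µg protein, 50 µM 2-AG, 100 mM NaCl and 5 mM MgCl2. The reaction is stopped with acidified acetonitrile (pH 3.0). 2-AG, 1(3)-AG and arachidonic acid are quantified by reversed-phase HPLC with UV at 211 nm. IC50 comes from a variable-slope fit, three experiments in duplicate; percentages are the mean of two in duplicate.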

Experiment [3] addresses T1, Fatty-acid amide hydrolase 1. As to the kind of experiment: Inhibition of FAAH in Wistar rat cerebral membrane by liquid scintillation counting. The experiment is classed as cell membranes. The procedure, abridged:
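Rat brain homogenate (10,000g supernatant from male Wistar forebrain, 8 weeks old), 18 µg protein, preincubated with inhibitor in DMSO (≤5% v/v) for 10 min at 37 °C in 0.1 M potassium phosphate pH 7.4 with 0.5% fatty-acid-free BSA. Then 2 µM AEA carrying [ethanolamine-1-3H]AEA is added for 10 min at 37 °C. The reaction is stopped with ethyl acetate and aqueous [3H]ethanolamine is counted. IC50 comes from a variable-slope sigmoidal fit, three experiments in duplicate; single-point values are the mean of two experiments in duplicate.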

The target of experiment [4] is T3, Fatty-acid amide hydrolase 1 (Rattus norvegicus) (UniProt P97612).
T3 sequence (whole entry): T1 sequence (P97612 whole entry)
As to the kind of experiment: Irreversible inhibition of FAAH in Wistar rat brain homogenate at 246 nM by liquid scintillation counting. The experiment is classed as tissue-based.

In experiment [5] the target is T3, Fatty-acid amide hydrolase 1 (Rattus norvegicus). The experiment in a line: Inhibition of FAAH-mediated uptake of [3H]anandamide in rat RBL2H3 cells. The experiment is classed as cell-based. The note with it: RBL-2H3. The procedure, abridged:
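RBL2H3 cells are preincubated 10 min at 37 °C with compound with or without URB597. [arachidonoyl-3H]AEA is then added at 100 nM and incubated a further 10 min at 37 °C. Wells without cells serve as a comparison. Data are means, n = 4, analysed by repeated-measures one-way ANOVA with Dunnett's test.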

In the case of `CCCCCCCCCCCCNC(=O)Oc1ccc(-c2csnn2)cc1`, the figures for the IC50 in experiment [1], in experiment [2] and in experiment [3] were 82 nM, 1900 nM and 12 nM, respectively. In addition, the outcome in experiment [4] and in experiment [5] was Active.
